Laboratory results: ChEMBL document CHEMBL4020844, “Regio- and Stereospecific Synthesis of Oridonin D-Ring Aziridinated Analogues for the Treatment of Triple-Negative Breast Cancer via Mediated Irreversible Covalent Warheads” (J Med Chem, 2018)
The source made the active and inactive calls. No cut-off for these calls is given here.

How the values were obtained:
[1] = Glutathione reactivity in pH 7.4 deuterated phosphate buffer assessed as reaction half life at 10 mg up to 120 mins in presence of 1.5 to 2 equiv of GSH by 1H NMR analysis; format: physicochemical; conditions: pH 7.4, 2 h
Method in brief: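 Glutathione (1.5–2 equiv) was incubated with compound at 37°C in DMSO-d6 mixed with sodium phosphate buffer in D2O, pH 7.4. Reactivity was monitored by 1H NMR.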

MDA-MB-231 [2] = experiment: Induction of apoptosis in human MDA-MB-231 cells assessed as early apoptotic cells at 5 uM after 48 hrs by Annexin V-FITC/propidium iodide staining based flow cytometry (reference value: 1.85%); format: functional
MDA-MB-231 [3] = experiment: Induction of apoptosis in human MDA-MB-231 cells assessed as late apoptotic cells at 15 uM after 48 hrs by Annexin V-FITC/propidium iodide staining based flow cytometry (reference value: 6.3%); format: functional
MDA-MB-231 [4] = experiment: Induction of apoptosis in human MDA-MB-231 cells assessed as early apoptotic cells at 15 uM after 48 hrs by Annexin V-FITC/propidium iodide staining based flow cytometry (reference value: 1.85%); format: functional
MDA-MB-468 [5] = experiment: Inhibition of colony formation in human MDA-MB-468 cells after 2 weeks by crystal violet staining based assay; format: functional, cell-based
Method in brief: (§1)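 Cells were seeded at 600 per well (MDA-MB-231) or 800 per well (MDA-MB-468, SK-BR3, MCF-7). After 24 h they were exposed to 1, 5, 10, 15 or 20 μM, or DMSO, with medium plus compound renewed every 72 h for 2 weeks. Wells were PBS-washed, stained with 0.01% crystal violet for 10 min, washed, dried and photographed.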

MDA-MB-231 [6] = experiment: Induction of apoptosis in human MDA-MB-231 cells assessed as reduction in Bcl2 to Bax ratio at 1 to 20 uM after 48 hrs by Western blot analysis; format: functional, cell-based
Method in brief: (§2)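 MDA-MB-231 cells were exposed to DMSO or compound at several concentrations for 48 h, then lysed. Protein was measured by Bradford with a BSA standard. 40 μg total protein was run on SDS-PAGE and transferred to nitrocellulose, then blocked with 5% milk. Primary antibodies were applied overnight: Bcl-2 1:200, cleaved PARP 1:500, NF-κB 1:1000, Bax 1:1000, β-actin 1:2000. Detection was by ECL.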

MDA-MB-231 [7] = experiment: Induction of apoptosis in human MDA-MB-231 cells assessed as live cells at 10 uM after 48 hrs by Annexin V-FITC/propidium iodide staining based flow cytometry (reference value: 90.35%); format: functional
MCF-10A = experiment: Antiproliferative activity against human MCF10A cells up to 100 uM after 48 hrs by MTT assay
MDA-MB-231 [8] = experiment: Induction of apoptosis in human MDA-MB-231 cells assessed as live cells at 1 uM after 48 hrs by Annexin V-FITC/propidium iodide staining based flow cytometry (reference value: 90.35%); format: functional
MDA-MB-231 [9] = experiment: Induction of apoptosis in human MDA-MB-231 cells assessed as late apoptotic cells at 5 uM after 48 hrs by Annexin V-FITC/propidium iodide staining based flow cytometry (reference value: 6.3%); format: functional
MDA-MB-231 [10] = experiment: Induction of apoptosis in human MDA-MB-231 cells after 48 hrs by Annexin V-FITC/propidium iodide staining based flow cytometry; format: functional, cell-based
MDA-MB-231 [11] = experiment: Induction of apoptosis in human MDA-MB-231 cells assessed as dead cells at 10 uM after 48 hrs by Annexin V-FITC/propidium iodide staining based flow cytometry (reference value: 1.5%); format: functional
MDA-MB-468 [12] = experiment: Antiproliferative activity against human MDA-MB-468 cells after 72 hrs by MTT assay; format: functional, cell-based
Method in brief: (§3)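 MTT proliferation assay. Cells were seeded at 1 × 10^4 per well and exposed to DMSO or compound at 0.1, 0.33, 1.0, 3.3 and 10 μM for 72 h. MTT reagent was added, and OD at 560 nm was read after 1 h at 37°C. Each concentration was tested in quadruplicate wells.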

MDA-MB-231 [13] = experiment: Induction of apoptosis in human MDA-MB-231 cells assessed as early apoptotic cells at 20 uM after 48 hrs by Annexin V-FITC/propidium iodide staining based flow cytometry (reference value: 1.85%); format: functional
MCF7 [14] = experiment: Antiproliferative activity against human MCF7 cells after 72 hrs by MTT assay; format: functional, cell-based; method in brief: as §3
MDA-MB-231 [15] = experiment: Induction of apoptosis in human MDA-MB-231 cells assessed as live cells at 20 uM after 48 hrs by Annexin V-FITC/propidium iodide staining based flow cytometry (reference value: 90.35%); format: functional
MDA-MB-231 [16] = experiment: Induction of apoptosis in human MDA-MB-231 cells assessed as upregulation of cleaved PARP after 48 hrs by Western blot analysis; format: functional, cell-based; method in brief: as §2
MDA-MB-231 [17] = experiment: Induction of apoptosis in human MDA-MB-231 cells assessed as live cells at 15 uM after 48 hrs by Annexin V-FITC/propidium iodide staining based flow cytometry (reference value: 90.35%); format: functional
MDA-MB-231 [18] = experiment: Induction of apoptosis in human MDA-MB-231 cells assessed as live cells at 5 uM after 48 hrs by Annexin V-FITC/propidium iodide staining based flow cytometry (reference value: 90.35%); format: functional
MCF7 [19] = experiment: Inhibition of colony formation in human MCF7 cells after 2 weeks by crystal violet staining based assay; format: functional, cell-based; method in brief: as §1
MDA-MB-231 [20] = experiment: Antiproliferative activity against human MDA-MB-231 cells after 72 hrs by MTT assay; format: functional, cell-based; method in brief: as §3
MDA-MB-231 [21] = experiment: Induction of apoptosis in human MDA-MB-231 cells assessed as late apoptotic cells at 20 uM after 48 hrs by Annexin V-FITC/propidium iodide staining based flow cytometry (reference value: 6.3%); format: functional
MDA-MB-231 [22] = experiment: Induction of apoptosis in human MDA-MB-231 cells assessed as late apoptotic cells at 1 uM after 48 hrs by Annexin V-FITC/propidium iodide staining based flow cytometry (reference value: 6.3%); format: functional
SK-BR-3 [23] = experiment: Inhibition of colony formation in human SK-BR-3 cells after 2 weeks by crystal violet staining based assay; format: functional, cell-based; method in brief: as §1
MDA-MB-231 [24] = experiment: Antitumor activity against human MDA-MB-231 cells xenografted in nude mouse assessed as tumor growth inhibition at 10 to 15 mg/kg, ip daily for 10 days; format: functional, organism-based
Method in brief: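 Orthotopic model: female nude mice, 6–8 weeks old. MDA-MB-231 cells (1.0 × 10^6 in PBS) were injected into the no. 3 mammary fat pad, and mice were randomized into 4 groups. Once tumors reached 80–100 mm3, mice received 10 or 15 mg/kg daily by intraperitoneal injection in DMSO vehicle. Tumor volume (0.5 × L × W2) and body weight were measured daily. Mean ± SEM.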

MDA-MB-231 [25] = experiment: Induction of apoptosis in human MDA-MB-231 cells assessed as early apoptotic cells at 10 uM after 48 hrs by Annexin V-FITC/propidium iodide staining based flow cytometry (reference value: 1.85%); format: functional
MDA-MB-231 [26] = experiment: Induction of apoptosis in human MDA-MB-231 cells assessed as late apoptotic cells at 10 uM after 48 hrs by Annexin V-FITC/propidium iodide staining based flow cytometry (reference value: 6.3%); format: functional
MDA-MB-231 [27] = experiment: Induction of apoptosis in human MDA-MB-231 cells assessed as dead cells at 5 uM after 48 hrs by Annexin V-FITC/propidium iodide staining based flow cytometry (reference value: 1.5%); format: functional
MDA-MB-231 [28] = experiment: Downregulation of NF-kB p65 protein expression in human MDA-MB-231 cells after 48 hrs by Western blot analysis; format: functional, cell-based; method in brief: as §2
MDA-MB-231 [29] = experiment: Induction of apoptosis in human MDA-MB-231 cells assessed as dead cells at 20 uM after 48 hrs by Annexin V-FITC/propidium iodide staining based flow cytometry (reference value: 1.5%); format: functional
MDA-MB-231 [30] = experiment: Induction of apoptosis in human MDA-MB-231 cells assessed as dead cells at 1 uM after 48 hrs by Annexin V-FITC/propidium iodide staining based flow cytometry (reference value: 1.5%); format: functional
SK-BR-3 [31] = experiment: Antiproliferative activity against human SK-BR-3 cells after 72 hrs by MTT assay; format: functional, cell-based; method in brief: as §3
MDA-MB-231 [32] = experiment: Inhibition of colony formation in human MDA-MB-231 cells after 2 weeks by crystal violet staining based assay; format: functional, cell-based; method in brief: as §1
[33] = Glutathione reactivity in pH 7.4 deuterated phosphate buffer assessed as GSH adduct formation at 10 mg after 1 hr in presence of 1.5 to 2 equiv of GSH by HRMS analysis
MDA-MB-231 [34] = experiment: Induction of apoptosis in human MDA-MB-231 cells assessed as early apoptotic cells at 1 uM after 48 hrs by Annexin V-FITC/propidium iodide staining based flow cytometry (reference value: 1.85%); format: functional

C=CC(=O)N1CC12C(=O)[C@@]13[C@@H]4OC(C)(C)O[C@@]15OC[C@@]1([C@H]([C@@H]5O)C(C)(C)CC[C@@H]1O)[C@@H]3CC[C@H]42 (some centres not stated)
t1/2 [1]: 30 to 60 min
Activity (MDA-MB-231 [2]): 3.6%
Activity (MDA-MB-231 [3]): 21.6%
Activity (MDA-MB-231 [4]): 5.2%
inhibition (MDA-MB-468 [5]): Active
Activity (MDA-MB-231 [6]): Active
Activity (MDA-MB-231 [7]): 79.05%
Activity (MCF-10A): Non-Toxic
Activity (MDA-MB-231 [8]): 89.5%
Activity (MDA-MB-231 [9]): 6.7%
Activity (MDA-MB-231 [10]): Dose-dependent effect
Activity (MDA-MB-231 [11]): 2.75%
Activity (MDA-MB-468 [12]): Dose-dependent effect
Activity (MDA-MB-231 [13]): 2.95%
Activity (MCF7 [14]): Dose-dependent effect
IC50 (MCF7 [14]; MCF7, 72 h): 9.39 µM
Activity (MDA-MB-231 [15]): 50.35%
Activity (MDA-MB-231 [16]): Dose-dependent effect
Activity (MDA-MB-231 [17]): 70.25%
Activity (MDA-MB-231 [18]): 87.95%
inhibition (MCF7 [19]): Active
Activity (MDA-MB-231 [20]): Dose-dependent effect
IC50 (MDA-MB-231 [20]; MDA-MB-231, 72 h): 8.32 µM
Activity (MDA-MB-231 [21]): 44.65%
Activity (MDA-MB-231 [22]): 6.05%
inhibition (SK-BR-3 [23]): Active
TGI (MDA-MB-231 [24]): Active
Activity (MDA-MB-231 [25]): 5.45%
Activity (MDA-MB-231 [26]): 12.75%
Activity (MDA-MB-231 [27]): 1.75%
Activity (MDA-MB-231 [28]): Dose-dependent effect
Activity (MDA-MB-231 [29]): 2.05%
Activity (MDA-MB-231 [30]): 1.95%
Activity (SK-BR-3 [31]): Dose-dependent effect
inhibition (MDA-MB-231 [32]): Active
Drug metabolism [33]: Metabolite detected
Activity (MDA-MB-231 [34]): 2.5%
